# MC4R barr agon: agonists of human melanocortin 4 receptor (MC4R) beta-arrestin; AID 540308; activation, % at 8.9 µM; U2OS MC4R beta-arrestin complementation, luminescence; percent of melanotan II response, DMSO zero; P32245; actives 0.98% (n = 360,000);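 active = activation above a per-plate cutoff, the mean activation of sample wells on that plate plus 3 SD, cut at about 8% in these data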
# HGIII-sPLA2 inh: Blocks human group III sPLA2 activity | Q9NZ20 | QFRET BODIPY PC-A2 liposome hydrolysis, fluorescence | inhibition, % at 12.2 µM | actives 0.56% (n = 370,000);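 active = inhibition above mean plus 3 SD of compounds lying within the high and low control bounds, cut at about 19% in these data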;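 note: 0% = median of test compound wells and 100% = no enzyme DMSO wells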
# Target sequence (Q9NZ20 whole entry, looked up): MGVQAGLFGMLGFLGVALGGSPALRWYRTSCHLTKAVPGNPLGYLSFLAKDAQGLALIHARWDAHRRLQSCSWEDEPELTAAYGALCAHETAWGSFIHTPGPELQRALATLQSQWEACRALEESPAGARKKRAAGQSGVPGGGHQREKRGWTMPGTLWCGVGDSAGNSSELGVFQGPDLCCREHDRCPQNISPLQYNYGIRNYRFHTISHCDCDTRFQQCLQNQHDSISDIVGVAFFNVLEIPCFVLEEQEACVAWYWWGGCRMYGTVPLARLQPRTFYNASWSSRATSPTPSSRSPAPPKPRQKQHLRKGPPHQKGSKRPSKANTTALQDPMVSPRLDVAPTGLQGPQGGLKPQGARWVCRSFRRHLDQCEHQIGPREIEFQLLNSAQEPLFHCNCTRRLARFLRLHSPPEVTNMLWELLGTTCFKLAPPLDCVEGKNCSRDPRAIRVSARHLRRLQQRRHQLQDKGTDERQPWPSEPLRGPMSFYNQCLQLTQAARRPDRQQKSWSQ
# NTR1 ag: activates human neurotensin receptor 1; P30989; NTR1-U2OS beta-arrestin-GFP spot imaging, agonist mode; activation, % at 20 µM; actives 0.17% (n = 330,000); AID 493036;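 active = activation at or above 40% of the spot to cytoplasm intensity ratio, with at least 20 cells analyzed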;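 note: 0% = DMSO without peptide and 100% = 100 nM NTR1 peptide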
# MC4R antag cAMP: antagonists of human melanocortin 4 receptor (MC4R) | MC4R-expressing cells, MTII-stimulated cAMP, LANCE TR-FRET | actives 0.48% (n = 360,000) | P32245 | inhibition, % at 6.5 µM | AID 540295;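 active = inhibition above its plate's cutoff, the mean of tested wells on that plate plus 3 SD, cut at about 29% in these data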;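 note: 0% = Melanotan II alone and 100% = Melanotan II plus saturating MCL0020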
#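 System: U2OS-MC4R stable cell line; Technique: Eu-cAMP/anti-cAMP TR-FRET, emission 671 nm; Repeats: single well per compound; Also added: Melanotan II; Dosing: one concentration, 6.5 µM nominal; Schedule: 30-min compound, 1-h challenge, 1-h detection, room temperature.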
# Exocytosis inh: lytic granule exocytosis inhibition; actives 0.66% (n = 360,000); TALL-104 LAMP-1 surface exposure, flow cytometry; cells stimulated with thapsigargin and PMA; inhibition, % at 10 µM;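 active = inhibition above about 55%, limit read from the data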
# A1 inh: inhibitors of the anti-apoptotic protein A1, read as caspase activation | MEF A1-2A-BIM cells, Caspase-Glo 3/7 luminescence, 3 h; percent of clofoctol response, vehicle zero | caspase activation, % (no concentration beside the values) | actives 0.066% (n = 330,000);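 active = over half of replicate activation scores above 10%, or exactly half above 10 with the replicate mean above 10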
# MC4R barr ag: human MC4R beta-arrestin agonism confirmation | activation, % at 8.9 µM | actives 31% (n = 2,400) | U2OS MC4R beta-arrestin recruitment, luminescence; scaled DMSO 0%, Melanotan II 100% | shares compounds with MC4R barr agon;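 active = mean activation across replicates above the hit cutoff set in the earlier primary screen, cut at about 8% in these data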
# MOR DOR agonist: counter-screen for MC4R agonists: agonists of mu-delta opioid heterodimer | shares compounds with MC4R barr agon | U2OS PathHunter beta-arrestin, beta-gal luminescence; percent of deltorphin B response, DMSO zero | activation, % at 9.2 µM | actives 5.8% (n = 2,400);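 active = mean activation across replicates exceeds the hit threshold derived in the earlier primary screen, cut at about 18% in these data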;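 note: 100% = deltorphin B at 0.9 µM final and 0% = DMSO alone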
# The depositor's hits bear a star; ? = inconclusive; . = not tested or not shown. Rows were chosen to be rich in hits. Some 2.5% of all compounds tested hit in one or more screens of this group.
SMILES,MC4R barr agon,HGIII-sPLA2 inh,NTR1 ag,MC4R antag cAMP,Exocytosis inh,A1 inh,MC4R barr ag,MOR DOR agonist
C=CCn1c(=NC(=O)c2cc(-c3cccs3)nc3ccccc23)sc2cc(S(N)(=O)=O)ccc21,-4,6,10,1,-2,-1,.,.
Cc1c(NC(=O)COC(=O)/C=C/c2cccc(Cl)c2)c(=O)n(-c2ccccc2)n1C,-2,9,0,-2,-3,-1,.,.
O=C(Nc1ccc(C(O)(C(F)(F)F)C(F)(F)F)cc1)c1ccc(Cl)c([N+](=O)[O-])c1,14*,-23,13,-3,64*,0,15*,10
Cc1c(C(=O)Nc2nccs2)oc2c(Cl)cccc12,22*,9,6,-9,1,-1,1,6
COc1ccc(CNCCc2ccc(Cl)cc2)cc1OCc1ccccc1,16*,.,12,-3,31,?,24*,11
CC(=O)Nc1cc(-c2cccc(NS(C)(=O)=O)c2)cn2c(-c3cccc(C(C)=O)c3)cnc12,2,-14,.,17,13,.,.,.
CC(c1ccccc1)N(CC(=O)NC1CCCCC1)S(=O)(=O)c1cccc(C(F)(F)F)c1 (stereo unspecified),0,3,12,17,13,0,.,.
O=C(c1ccccc1)c1ccccc1N1C(=O)C=CC1=O,-4,-2,-2,28,-10,-2,.,.
COCCN(CC(=O)Nc1cccc(C)c1C)C(=O)c1ccc(S(=O)(=O)N2CCOCC2)cc1,-1,10,2,9,-7,.,.,.
CC(C)C[C@H](NC1(C(=O)NCCc2c[nH]c3ccccc23)CCOCC1)C(=O)NCCCc1ccccc1,.,-63,.,.,.,.,.,.
CC(C)c1nnc(NC(=O)CC(C)c2ccccc2)s1 (stereo unspecified),0,-2,1,12,-6,1,.,.
Cc1c(C(=O)NCc2c(F)cc(F)cc2F)oc2ccc(S(=O)(=O)N3CCOCC3)cc12,0,-9,0,10,-12,1,.,.
Cc1sc2nc(CSc3cccc(C(F)(F)F)c3)[nH]c(=O)c2c1C,16*,-3,3,-10,-3,0,5,3
Nc1c(C(=O)Nc2ccc3c(c2)OCCO3)nnn1CCc1ccccc1,0,-3,6,-13,-2,-1,.,.
CC(/C=C/C=C/c1ccccc1)=N/NC(=O)CNc1ccccc1C,14*,1,1,-14,-3,-1,29*,10
COc1cc(C(F)(F)F)nc2ccc(C#CCOC(=O)Nc3ccccc3)cc12,14*,-8,4,6,40,-1,6,6
C=CCN=C1NC(c2ccccc2C(F)(F)F)C(C(=O)OC)=C(C)N1Cc1ccccc1C(F)(F)F (stereo unspecified),.,0,.,.,.,.,.,.
O=C(COc1ccc(-n2cnnn2)cc1)Nc1cc(Cl)cc(Cl)c1,17*,14,0,0,-1,.,5,8
CCOC(=O)C1=C(c2ccccc2)NC(N)=NC1c1ccc(OCc2ccc(Cl)cc2)c(OC)c1 (stereo unspecified),12*,-14,24,10,3,1,11*,17
Oc1ccccc1-c1nc(NCc2ccco2)c2ccccc2n1,13*,-6,10,-5,1,0,6,3
CCOC(=O)c1c(C)n(-c2ccc(C)cc2)c2ccc(OCC(O)CNCC3CCCO3)cc12 (stereo unspecified),13*,.,18,5,12,0,17*,10
Cc1cc(C=C2C(=O)c3ccccc3C2=O)c(C)n1C,21*,5,1,-6,1,0,0,10
Cc1ccc(NC(=O)CSc2nc(-c3ccco3)cc(C(F)(F)F)n2)cc1C,24*,-6,0,-21,-1,0,4,4
O=C(Nc1ccc(-c2nc3c(ccc4ccccc43)o2)cc1)c1ccco1,15*,-9,4,3,0,-4,4,6
